Reference: ChEMBL document CHEMBL1138002, “Synthesis and biological evaluation of thiazolidine-2,4-dione and 2,4-thione derivatives as inhibitors of translation initiation” (2004)

Key:
Assay type in all cases: functional
[1] = Ratio of intensity of phosphorylation of phosphorylated eIF2a to the intensity of the total eIF2a was determined
Outline: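 Cells exposed to drug at 5 µM; extracts analysed by Western blot with phospho-Ser51-specific rabbit anti-eIF2a and mouse monoclonal total eIF2a antibodies, quantified by infrared imaging. Phospho/total eIF2a intensity ratio normalized to DMSO; TRO positive, DMSO negative control; mean ± SD of three determinations.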

[2] = tested on: A549; assay: Inhibition of human lung cancer cell line (A549) growth by 50% in sulforhodamine-B assay
Outline: (§1)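 Human A549 lung cancer cells; growth inhibition read by sulforhodamine B assay, staining cellular protein content. GI50 taken as concentration needed to inhibit 50% of cell proliferation. DMSO negative control, troglitazone (TRO) positive control; mean ± SD from three determinations.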

[3] = tested on: A549; assay: Inhibition of human lung cancer cell line (A549) by 50% in sulforhodamine B assay; outline: as §1

GI50 [2]	GI50 [3]	SMILES	Ratio [1]
8 µM		Cc1ccc(OCc2ccccc2)c(/C=C2\SC(=O)NC2=O)c1	1.94
2 µM		CC(C)(C)c1ccc(-c2ccc(OCc3ccccc3)c(/C=C3\SC(=S)NC3=O)c2)cc1	1.37
4 µM		O=C1NC(=S)S/C1=C\c1cc(-c2ccccc2)ccc1OCc1ccccc1	2.35
5 µM		O=C1NC(=O)/C(=C/c2cc(Br)ccc2OCc2ccccc2)S1	4.05
7 µM		O=C1NC(=S)S/C1=C\c1cc(Br)ccc1OCc1ccccc1	1.4
5 µM		O=C1NC(=O)/C(=C/c2cc(Cl)ccc2OCc2ccccc2)S1	4.52
35 µM		O=C1NC(=O)/C(=C/c2ccccc2OCc2ccccc2)S1	0.92
7 µM		CC(C)(C)c1ccc(OCc2ccccc2)c(/C=C2\SC(=S)NC2=O)c1	1.97
4 µM		O=C1NC(=O)/C(=C/c2cc(F)ccc2OCc2ccccc2)S1	0.72
	15 µM	Cc1c(C)c2c(c(C)c1O)CCC(C)(COc1ccc(CC3SC(=O)NC3=O)cc1)O2 (stereo not given) [TROGLITAZONE]	2.12
7 µM		COc1ccc(OCc2ccccc2)c(/C=C2\SC(=S)NC2=O)c1	0.94
29 µM		O=C1NC(=S)SC1Cc1cc(Cl)ccc1OCc1ccccc1 (stereo not given)	1.25
6 µM		Cc1ccc(OCc2ccccc2)c(/C=C2\SC(=S)NC2=O)c1	4.15
5 µM		O=C1NC(=S)S/C1=C\c1cc(N2CCOCC2)ccc1OCc1ccccc1	0.92
2 µM		CC(C)(C)c1ccc(OCc2ccccc2)c(/C=C2\SC(=O)NC2=O)c1	6.98
3 µM		O=C1NC(=S)S/C1=C\c1cc(N2CCCCC2)ccc1OCc1ccccc1	0.75
2 µM		O=C1NC(=O)/C(=C/c2cc(-c3ccccc3)ccc2OCc2ccccc2)S1	0.76
14 µM		COc1ccc(OCc2ccccc2)c(/C=C2\SC(=O)NC2=O)c1	0.98
5 µM		O=C1NC(=S)S/C1=C\c1cc([N+](=O)[O-])ccc1OCc1ccccc1	3.49
14 µM		O=C1NC(=O)/C(=C/c2cc([N+](=O)[O-])ccc2OCc2ccccc2)S1	0.89
	12 µM	CC(C)(C)c1ccc(OCc2ccccc2)c(CC2SC(=O)NC2=O)c1 (stereo not given)	0.79
9 µM		O=C1NC(=S)S/C1=C\c1cc(F)ccc1OCc1ccccc1	5.02
2 µM		CC(C)(C)c1ccc(-c2ccc(OCc3ccccc3)c(/C=C3\SC(=O)NC3=O)c2)cc1	1.16
5 µM		O=C1NC(=S)S/C1=C\c1cc(Cl)ccc1OCc1ccccc1	1.76
13 µM		O=C1NC(=S)S/C1=C\c1ccccc1OCc1ccccc1	1.17
